# Data published in ChEMBL document CHEMBL1143008, “Synthesis and biological evaluation of chiral alpha-aminoanilides with central antinociceptive activity” (2007).
# Legend:
# Type in all cases: functional
# Mus musculus [1] = test: Antinociceptive effect in Swiss Albino mouse assessed as licking latency at 50 mg/kg, sc after 15 mins by hotplate test; conditions: route subcutaneous
# Outline: (§1)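 Hot-plate test at 52.5 ± 0.1 °C in male Swiss albino mice (23-30 g) after s.c. dosing. The endpoint was fore- or hind-paw licking, timed before and at intervals up to 60 min. Mice scoring below 12 or above 18 s at pretest were rejected, with a 45 s cutoff. Mean ± SEM.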
# Mus musculus [2] = test: Antinociceptive activity in sc dosed Swiss Albino mouse by hotplate test
# Outline: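 Male Swiss albino mice (23-30 g), s.c. dosing. Paw-licking latency on a 52.5 ± 0.1 °C hot plate, read before and up to 60 min after dosing. Mice outside 12-18 s at pretest were excluded; cutoff was 45 s. […] was fitted from the dose-response data with a constrained four-parameter logistic model.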
# Mus musculus [3] = test: Antinociceptive effect in atropine treated Swiss Albino mouse assessed as licking latency at 50 mg/kg, sc by hotplate test; conditions: route subcutaneous
# Outline: (§2)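 Antagonist pretreatment before s.c. test compound in male Swiss albino mice: atropine 5 mg/kg i.p., or hemicholinium-3 1 µg per mouse i.c.v. The i.c.v. dose was 5 µL in isotonic saline under ether anaesthesia. Paw-licking latency on a 52.5 °C hot plate was read at each compound's time of maximum effect, compared with saline-saline mice. Cutoff was 45 s.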
# Mus musculus [4] = test: Effect on motor coordination in Swiss Albino mouse assessed as number of falls from rotarod at 50 mg/kg after 15 mins relative to CMC
# Outline: (§3)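 Motor coordination of male Swiss albino mice on the rota-rod, counted as number of falls, before dosing and 15, 30 and 45 min after. Each value is the mean of 6-8 mice, compared with vehicle-treated controls.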
# Mus musculus [5] = test: Effect on motor coordination in Swiss Albino mouse assessed as number of falls from rotarod at 50 mg/kg after 30 mins relative to CMC; outline: as §3
# Mus musculus [6] = test: Effect on motor coordination in Swiss Albino mouse assessed as number of falls from rotarod at 50 mg/kg after 45 mins relative to CMC; outline: as §3
# Mus musculus [7] = test: (§4) Antinociceptive effect in Swiss Albino mouse assessed as licking latency at 5 mg/kg, sc after 15 mins by hotplate test; conditions: route subcutaneous
# Mus musculus [8] = test: Antinociceptive effect in Swiss Albino mouse assessed as licking latency at 30 mg/kg, sc after 15 mins by hotplate test; conditions: route subcutaneous; outline: as §1
# Mus musculus [9] = test: Antinociceptive effect in atropine treated Swiss Albino mouse assessed as licking latency at 30 mg/kg, sc by hotplate test; conditions: route subcutaneous; outline: as §2
# Mus musculus [10] = test: Antinociceptive effect in Swiss Albino mouse assessed as licking latency at 15 mg/kg, sc after 15 mins by hotplate test; conditions: route subcutaneous; outline: as §1
# Mus musculus [11] = test: Antinociceptive effect in Swiss Albino mouse assessed as licking latency at 10 mg/kg, sc after 15 mins by hotplate test; conditions: route subcutaneous
# Mus musculus [12] = test: Antinociceptive effect in atropine treated Swiss Albino mouse assessed as licking latency at 10 mg/kg, sc by hotplate test; conditions: route subcutaneous; outline: as §2
# Mus musculus [13] = test: Effect on motor coordination in Swiss Albino mouse assessed as number of falls from rotarod at 10 mg/kg after 15 mins relative to CMC; outline: as §3
# Mus musculus [14] = test: Effect on motor coordination in Swiss Albino mouse assessed as number of falls from rotarod at 10 mg/kg after 30 mins relative to CMC; outline: as §3
# Mus musculus [15] = test: Effect on motor coordination in Swiss Albino mouse assessed as number of falls from rotarod at 10 mg/kg after 45 mins relative to CMC; outline: as §3
# Mus musculus [16] = test: Antinociceptive effect in Swiss Albino mouse assessed as licking latency at 10 mg/kg, sc after 30 mins by hotplate test; conditions: route subcutaneous
# Outline: (§5)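 Male Swiss albino mice (23-30 g) got 1, 5 or 10 mg/kg s.c. or saline. Fore- or hind-paw licking latency on a 52.5 ± 0.1 °C plate was taken before dosing and at 15, 30, 45 and 60 min. Pretest range was 12-18 s (others rejected) with a 45 s cutoff. Each value is the mean of at least 10 mice; mean ± SEM.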
# Mus musculus [17] = test: Antinociceptive effect in Swiss Albino mouse assessed as licking latency at 1 mg/kg, sc after 45 mins by hotplate test; conditions: route subcutaneous; outline: as §5
# Mus musculus [18] = test: Antinociceptive effect in Swiss Albino mouse assessed as licking latency at 5 mg/kg, sc after 45 mins by hotplate test; conditions: route subcutaneous; outline: as §5
# Mus musculus [19] = test: Antinociceptive effect in Swiss Albino mouse assessed as licking latency at 10 mg/kg, sc after 45 mins by hotplate test; conditions: route subcutaneous; outline: as §5
# Mus musculus [20] = test: Antinociceptive effect in Swiss Albino mouse assessed as licking latency at 1 mg/kg, sc after 60 mins by hotplate test; conditions: route subcutaneous; outline: as §5
# Mus musculus [21] = test: Antinociceptive effect in hemicolinium-3 treated Swiss Albino mouse assessed as licking latency at 10 mg/kg, sc by hotplate test; conditions: route subcutaneous; outline: as §2
# Mus musculus [22] = test: as §4; conditions: route subcutaneous; outline: as §5; remark: listed apart in the source
# Mus musculus [23] = test: Antinociceptive effect in Swiss Albino mouse assessed as licking latency at 1 mg/kg, sc after 15 mins by hotplate test; conditions: route subcutaneous; outline: as §5
# Mus musculus [24] = test: Antinociceptive effect in Swiss Albino mouse assessed as licking latency at 1 mg/kg, sc after 30 mins by hotplate test; conditions: route subcutaneous; outline: as §5
# Mus musculus [25] = test: Antinociceptive effect in Swiss Albino mouse assessed as licking latency at 5 mg/kg, sc after 30 mins by hotplate test; conditions: route subcutaneous; outline: as §5
# Mus musculus [26] = test: Antinociceptive effect in Swiss Albino mouse assessed as licking latency at 5 mg/kg, sc after 60 mins by hotplate test; conditions: route subcutaneous; outline: as §5
# Mus musculus [27] = test: Antinociceptive effect in Swiss Albino mouse assessed as licking latency at 10 mg/kg, sc after 60 mins by hotplate test; conditions: route subcutaneous; outline: as §5
# Mus musculus [28] = test: Effect on motor coordination in Swiss Albino mouse assessed as number of falls from rotarod at 30 mg/kg after 15 mins relative to CMC; outline: as §3
# Mus musculus [29] = test: Effect on motor coordination in Swiss Albino mouse assessed as number of falls from rotarod at 30 mg/kg after 30 mins relative to CMC; outline: as §3
# Mus musculus [30] = test: Effect on motor coordination in Swiss Albino mouse assessed as number of falls from rotarod at 30 mg/kg after 45 mins relative to CMC; outline: as §3
# Mus musculus [31] = test: Antinociceptive effect in Swiss Albino mouse assessed as licking latency at 20 mg/kg, sc after 15 mins by hotplate test; conditions: route subcutaneous; outline: as §1
# Mus musculus [32] = test: Antinociceptive effect in Swiss Albino mouse assessed as licking latency at 40 mg/kg, sc after 15 mins by hotplate test; conditions: route subcutaneous; outline: as §1
# Mus musculus [33] = test: Antinociceptive effect in hemicolinium-3 treated Swiss Albino mouse assessed as licking latency at 50 mg/kg, sc by hotplate test; conditions: route subcutaneous; outline: as §2
smiles,measurement,setting,value
Cc1cc(Cl)ccc1NC(=O)[C@H](C)N,Activity,Mus musculus [1],21.1 s
same,ED50,Mus musculus [2],41.3 mg/kg
same,Activity,Mus musculus [3],20.5 s
Cc1cc(Cl)ccc1NC(=O)[C@@H](C)N,Activity,Mus musculus [1],25.5 s
same,ED50,Mus musculus [2],39.2 mg/kg
same,Activity,Mus musculus [3],25 s
same,Activity,Mus musculus [4],1.5
same,Activity,Mus musculus [5],1.1
same,Activity,Mus musculus [6],0.8
C[C@H](N)C(=O)Nc1ccc(Cl)cc1,Activity,Mus musculus [7],15.8 s
C[C@@H](N)C(=O)Nc1ccc(Cl)cc1,Activity,Mus musculus [7],17.3 s
Cc1cc(Cl)cc(C)c1NC(=O)[C@@H](C)N,Activity,Mus musculus [8],23.2 s
same,ED50,Mus musculus [2],17.8 mg/kg
same,Activity,Mus musculus [9],23.7 s
Cc1ccccc1NC(=O)[C@H](C)N,Activity,Mus musculus [10],16.2 s
Cc1cc(Cl)cc(C)c1NC(=O)[C@H](N)C(C)C,Activity,Mus musculus [1],17 s
Cc1ccccc1NC(=O)[C@@H](C)N,Activity,Mus musculus [11],17.1 s
Cc1cccc(C)c1NC(=O)[C@@H](N)CC(C)C,Activity,Mus musculus [11],21.3 s
same,ED50,Mus musculus [2],6.8 mg/kg
same,Activity,Mus musculus [12],20.7 s
Cc1cccc(C)c1N(C)C(=O)[C@@H](N)C(C)C,Activity,Mus musculus [11],13.6 s
Cc1cccc(C)c1NC(=S)[C@H](C)N,Activity,Mus musculus [1],18.6 s
Cc1cccc(C)c1NC(=S)[C@@H](C)N,Activity,Mus musculus [1],18.8 s
Cc1cc(Cl)cc(C)c1NC(=O)[C@@H](N)C(C)C,Activity,Mus musculus [1],17.2 s
Cc1cccc(C)c1NC(=O)[C@H](N)CC(C)C,Activity,Mus musculus [11],20.7 s
same,ED50,Mus musculus [2],6.6 mg/kg
same,Activity,Mus musculus [12],23.9 s
same,Activity,Mus musculus [13],2.2
same,Activity,Mus musculus [14],1.5
same,Activity,Mus musculus [15],0.8
Cc1cccc(C)c1NC(=O)[C@H](N)C(C)C,Activity,Mus musculus [16],23.6 s
same,Activity,Mus musculus [17],15.3 s
same,Activity,Mus musculus [18],17.1 s
same,Activity,Mus musculus [19],18.5 s
same,Activity,Mus musculus [20],14.5 s
same,Activity,Mus musculus [11],30.3 s
same,ED50,Mus musculus [2],5.7 mg/kg
same,Activity,Mus musculus [12],16.9 s
same,Activity,Mus musculus [21],17.5 s
same,Activity,Mus musculus [22],23.7 s
same,Activity,Mus musculus [23],16.5 s
same,Activity,Mus musculus [24],17.2 s
same,Activity,Mus musculus [25],20.6 s
same,Activity,Mus musculus [26],14.9 s
same,Activity,Mus musculus [27],15.1 s
same,Activity,Mus musculus [13],2.3
same,Activity,Mus musculus [14],1.2
same,Activity,Mus musculus [15],0.9
Cc1cc(Cl)cc(C)c1NC(=O)[C@H](C)N,Activity,Mus musculus [8],25.1 s
same,ED50,Mus musculus [2],25.5 mg/kg
same,Activity,Mus musculus [9],26.6 s
same,Activity,Mus musculus [28],1.4
same,Activity,Mus musculus [29],1.2
same,Activity,Mus musculus [30],1
Cc1cccc(C)c1N(C)C(=O)[C@H](N)C(C)C,Activity,Mus musculus [31],13.6 s
Cc1cc(Cl)ccc1NC(=O)[C@@H](N)C(C)C,Activity,Mus musculus [32],19.9 s
same,ED50,Mus musculus [2],25.9 mg/kg
Cc1cc(Cl)ccc1NC(=O)[C@H](N)C(C)C,Activity,Mus musculus [8],27.9 s
same,ED50,Mus musculus [2],19.6 mg/kg
same,Activity,Mus musculus [9],26.4 s
same,Activity,Mus musculus [28],1.5
same,Activity,Mus musculus [29],1.3
same,Activity,Mus musculus [30],0.8
Cc1cccc(C)c1NC(=O)[C@@H](N)C(C)C,Activity,Mus musculus [11],15.8 s
Cc1cccc(C)c1NC(=O)[C@@H](C)N [(R)-TOCAINIDE],Activity,Mus musculus [1],26.5 s
same,ED50,Mus musculus [2],33.6 mg/kg
same,Activity,Mus musculus [3],17.5 s
same,Activity,Mus musculus [33],18.6 s
same,Activity,Mus musculus [4],1.7
same,Activity,Mus musculus [5],1.4
same,Activity,Mus musculus [6],0.9
Cc1cccc(C)c1NC(=O)[C@H](C)N [S-TOCAINIDE],Activity,Mus musculus [1],14.3 s
